Experimental data collected from several papers.
Compare with care: the assays were run in different laboratories.
Cell line: DU-145
Effect on: cell growth or viability

Cn1cc(C(c2ccc(/C=C/C(=O)O)s2)c2cn(C)c3ccccc23)c2ccccc21  IC50 (MTT; 48 h): 46 µM
COc1cc(C(=O)c2csc(-c3ccccc3)n2)cc(OC)c1OC  IC50 (SRB; 96 h): 0.071 µM
COc1cccc([C@@H]2C[C@@H](C)OC(=O)c3cc4ccccn4c32)c1 (racemic)  IC50 (resazurin; 72 h): > 100 µM
COc1cc(C2Oc3cc([C@H]4Oc5cc(O)cc(O)c5C(=O)[C@@H]4O)ccc3OC2CO)ccc1O (stereo partly shown)  IC50 (CCK-8; 72 h): 21.9 µM
COc1cc(OC)cc([C@H]2C[C@@H](C)OC(=O)c3cc4ccccn4c32)c1 (racemic)  IC50 (resazurin; 72 h): 52.4 µM
O=C(O)/C=C/c1ccc(C(c2c[nH]c3ccccc23)c2c[nH]c3ccccc23)s1  IC50 (MTT; 48 h): 90 µM
COC1=CC(=O)N(C(=O)[C@@H](CCC(Cl)(Cl)Cl)NC(=O)C(C)(C)C)[C@@H]1CCC(Cl)Cl  IC50 (resazurin; 72 h): > 35 µM
COc1cc(Nc2nccc(-c3cnn4nc(OC)ccc34)n2)cc(C(F)(F)F)c1  IC50 (ATP luminescence): 0.38 µM
C[C@@H]1C[C@@H](c2ccc3c(c2)OCO3)c2c(cc3ccccn23)C(=O)O1 (racemic)  IC50 (resazurin; 72 h): 35.7 µM
CC(C)C(=O)Nc1ccc([N+](=O)[O-])c(C(F)(F)F)c1  IC50 (CCK-8; 48 h): > 50 µM
C[C@@H]1C[C@@H](c2ccc(Br)cc2)c2c(cc3ccccn23)C(=O)O1 (racemic)  IC50 (resazurin; 72 h): 46.6 µM
O=C(O)c1ccc(C(c2c[nH]c3ccccc23)c2c[nH]c3ccccc23)cc1  IC50 (MTT; 48 h): > 100 µM
C[C@@H]1C[C@@H](c2cccc(Cl)c2)c2c(cc3ccccn23)C(=O)O1 (racemic)  IC50 (resazurin; 72 h): > 100 µM
Cc1ccc2c(c1)c(C(c1ccc(/C=C/C(=O)O)s1)c1cn(C(C)C)c3ccc(C)cc13)cn2C(C)C  IC50 (MTT; 48 h): > 100 µM
O=C1NC(c2ccccc2)(c2ccccc2)C(=O)N1Cc1cn(-c2c3ccccc3nc3ccccc23)nn1  IC50 (MTT): 79.3 µM
COc1cc([C@H]2C[C@@H](C)OC(=O)c3cc4ccccn4c32)cc(OC)c1OC (racemic)  IC50 (resazurin; 72 h): 36.9 µM
COc1cccc2c1C(=O)c1c(O)c3c(c(O)c1C2=O)C[C@@](O)(C(=O)CO)C[C@@H]3O[C@H]1C[C@H](N)[C@H](O)[C@H](C)O1  IC50 (WST-1; 72 h): 0.03 µM
C[C@@H]1C[C@H](c2cccc(F)c2)c2c(cc3ccccn23)C(=O)O1 (racemic)  IC50 (resazurin; 72 h): > 100 µM
Oc1ccc(C(c2c[nH]c3ccccc23)c2c[nH]c3ccccc23)cc1  IC50 (MTT; 48 h): 48 µM
Cc1ccccc1-c1ccc(Cn2cccc(O)c2=S)cc1  IC50 (MTS): 13.6 µM
Cn1cc(C(c2cccc(/C=C/C(=O)O)c2)c2cn(C)c3ccccc23)c2ccccc21  IC50 (MTT; 48 h): > 100 µM
Cc1ccc(S(=O)(=O)N(C)CC(=O)N(Cc2ccc(C3CCCCC3)cc2)c2ccc(C(=O)O)c(O)c2)cc1  IC50: 37.2 µM
